Screening results as filed in PubChem.
Rpn11 block = Rpn11 (human) deubiquitinase inhibition | 360,000 compounds, 0.59% hits | AID 588493 | human 26S proteasome, Ub4-pepOG fluorescence polarization; 20S core pre-blocked with epoxomicin | inhibition, % at 20 µM | O00487;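 active = inhibition at 20 µM, scaled to each plate's controls, above about 33%, limit read from the data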
SUMO1 PPI mod = modulators of human SUMO1-mediated protein-protein interactions; inhibition, % at 20 µM; AID 602429; P63165; SUMO1 binding to a labelled peptide, TR-FRET, 1 h; 360,000 compounds, 0.33% hits; in the data active = inhibition above about 37%
MT1-MMP act inh = blocks activation of human MT1-MMP | HT1080 RFP-PRO-GFP cells, GFP/RFP ratio fluorescence, overnight; percent of plate control window, DMSO zero | GFP/RFP ratio change, % at 20 µM | 360,000 compounds, 0.061% hits | AID 651647;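 active = GFP/RFP ratio change of at least 30% with cell ATP level not reduced by more than half and red fluorescence within 50% of control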
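Material: RFP-PRO-GFP reporter HT1080 cells. Dosing: single-point 20 µM compound, 1% DMSO. Controls: DMSO and RFP-L50D-GFP cell wells. Timing: cells overnight before dosing, compound overnight, 37 °C, 5% CO2. Measure: GFP/RFP fluorescence ratio.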
SKN-1 inh = C. elegans SKN-1 inhibition; 360,000 compounds, 0.49% hits; C. elegans VP596 Pgst-4::GFP/RFP ratio, acrylamide-induced, 24 h; inhibition, % at 21.8 µM;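 active = interference check ratio from 0.5 to 1.5 plus GFP to RFP signal ratio inhibition reaching or exceeding a fixed threshold, cut at about 30% in these data, passing the limit was not always enough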
DNMT1 inh = blocks human DNA methyltransferase DNMT1; P26358; DNMT1 molecular beacon, Hinp1I cleavage, fluorescence; inhibition (reported as % activation of signal), % at 10 µM; 360,000 compounds, 0.83% hits; AID 588458; in the data active = inhibition above about 50%
Target sequence (P26358 504-1616 limits assumed): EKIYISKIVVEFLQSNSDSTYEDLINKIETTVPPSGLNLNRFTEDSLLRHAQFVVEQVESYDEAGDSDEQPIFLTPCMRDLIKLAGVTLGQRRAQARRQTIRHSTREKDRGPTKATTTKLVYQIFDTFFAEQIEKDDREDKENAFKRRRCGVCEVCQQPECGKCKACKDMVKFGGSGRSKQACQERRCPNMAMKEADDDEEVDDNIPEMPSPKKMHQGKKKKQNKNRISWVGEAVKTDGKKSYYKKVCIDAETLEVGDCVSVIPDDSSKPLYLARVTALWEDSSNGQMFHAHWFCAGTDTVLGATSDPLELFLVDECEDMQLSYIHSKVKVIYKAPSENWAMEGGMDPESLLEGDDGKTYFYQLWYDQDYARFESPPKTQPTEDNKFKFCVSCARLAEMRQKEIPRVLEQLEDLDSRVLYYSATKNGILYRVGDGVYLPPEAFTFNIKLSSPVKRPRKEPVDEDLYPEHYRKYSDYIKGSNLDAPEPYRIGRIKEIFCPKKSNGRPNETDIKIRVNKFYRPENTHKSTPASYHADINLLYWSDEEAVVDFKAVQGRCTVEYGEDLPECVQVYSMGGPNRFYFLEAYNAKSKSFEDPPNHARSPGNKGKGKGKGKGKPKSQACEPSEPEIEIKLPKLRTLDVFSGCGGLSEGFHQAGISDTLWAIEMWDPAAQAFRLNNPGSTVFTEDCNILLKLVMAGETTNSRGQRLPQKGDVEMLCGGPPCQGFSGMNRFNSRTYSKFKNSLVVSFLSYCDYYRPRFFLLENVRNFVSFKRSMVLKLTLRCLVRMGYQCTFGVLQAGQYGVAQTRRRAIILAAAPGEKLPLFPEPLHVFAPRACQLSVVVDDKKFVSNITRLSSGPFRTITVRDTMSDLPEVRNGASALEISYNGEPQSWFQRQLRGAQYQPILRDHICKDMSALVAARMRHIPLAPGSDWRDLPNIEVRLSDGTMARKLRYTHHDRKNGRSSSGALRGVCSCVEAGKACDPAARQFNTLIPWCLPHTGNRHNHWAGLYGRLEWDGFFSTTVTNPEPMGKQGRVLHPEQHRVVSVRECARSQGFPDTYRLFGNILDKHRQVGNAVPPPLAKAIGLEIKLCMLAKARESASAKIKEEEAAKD
CSN inh = inhibitors of human CSN-mediated cullin deneddylation | inhibition, % at 12.5 µM | Purified CSN, SCF-Nedd8-OG deneddylation, fluorescence polarization | Q92905 | 360,000 compounds, 0.38% hits;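 active = pattern-corrected inhibition above about 35%, with an unprinted fluorescence ratio check between 0.5 and 1.5, limit read from the data, passing the limit was not always enough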;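 also: 0% = enzyme with substrate and 100% = substrate without enzyme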
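Detection – fluorescence polarization · System – HEK293T-derived human Csn5 enzyme · Controls – substrate-only high control, full reaction low control · Timing – 90 min, room temperature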
Numbers without * were called inactive; nt = no result given. Hits are enriched below; roughly 2.3% of the tested compounds scored in any of these assays.

SMILES	Rpn11 block	SUMO1 PPI mod	MT1-MMP act inh	SKN-1 inh	DNMT1 inh	CSN inh
O=C(Nc1ccc(Cl)cc1)c1ccc2sc([C@@H]3O[C@H](CO)[C@@H](O)[C@H]3O)nc2c1	-6.2	1.2	3.4	9.8	-5.8	-3.5
COC(=O)C1=C(CCc2ccccc2)NC(=O)NC1c1ccc(Cl)cc1 (stereo unspecified)	3.0	2.9	10.0	7.9	-0.7	-0.4
COc1ccccc1CNc1nc(Nc2ccccc2-n2cccn2)c2sccc2n1	-1.9	-34.9	1.9	-0.2	-15.1	0.0
CC(=O)C1=CCC(c2ccccc2)N(S(=O)(=O)c2ccccc2)C1 (stereo unspecified)	5.9	7.1	-2.8	0.8	10.6	0.0
CCCC[n+]1ccn(-c2nc3ccccc3nc2[N-]S(=O)(=O)c2ccc(Br)cc2)c1	23.8	-88.8	4.2	9.0	11.2	41.3*
CCOc1ccc(Nc2ccc([N+](=O)[O-])c3nonc23)cc1	-0.2	-37.2	-38.9	36.7*	-5.9	4.2
COc1c(C)cc(C(O)c2ncc(-c3ccccc3)[nH]2)cc1C (stereo unspecified)	-0.9	0.5	6.0	7.7	4.5	7.3
Cc1ccc(S(=O)(=O)N2C[C@H]3[C@H]4C(=O)N(Cc5ccccc5)C(=O)[C@H]4CC(=O)[C@H]3[C@@H]2c2cccc3ccccc23)cc1	-1.0	1.8	1.8	14.8	-2.1	-3.6
CCN(CC)c1ccc(/C=C2\CCC(/C=C(\C#N)C(=O)Nc3ccccc3F)=C2N2CCOCC2)cc1	29.0	2.7	69.4	23.6	2.8	15.6
CN1/C(=C\C(=O)CSc2nnc(N)s2)C(C)(C)c2ccccc21	8.0	-2.2	6.6	13.5	-4.0	5.8
Cc1c(C)n(C)c2ccc(C(=O)NCCN3CCOCC3)cc12	6.5	-3.9	2.3	49.9*	-1.8	3.6
O=C(COC(=O)c1nc(Cl)ccc1Cl)Nc1ccc2[nH]c(=O)[nH]c2c1	3.6	63.5*	0.9	2.4	8.2	-1.8
COc1ccc(Cl)cc1Nc1nc(-c2sc(NC(=O)CC(C)C)nc2C)cs1	7.4	54.9*	6.2	2.2	-33.2	2.6
CC(=O)c1cc(NC(=O)c2ccc(C)cc2)c(=O)oc1C	4.3	-4.4	-2.4	-18.0	3.1	3.9
Cc1cc(/C=C2/SC(=O)NC2=O)c(C)n1-c1ccc(N2CCOCC2)cc1	-4.9	-6.2	6.5	2.6	-4.1	-5.7
CCCS(=O)(=O)NC(=O)C1(C)CCN(C(=O)c2ccc3ccccc3n2)C1 (stereo unspecified)	2.5	2.3	-1.5	3.0	3.6	7.1
COC(=O)c1cccc(CN2C(=O)C(C)Oc3ccc(C)cc32)c1 (stereo unspecified)	-3.1	8.0	-4.8	1.3	3.9	-3.1
CCCC(=O)N1CCC1(C)C(=O)Nc1scc(C)c1C#N (stereo unspecified)	-1.9	2.0	-0.1	8.0	-1.2	1.0
N#CCc1ccc(Oc2ncc(C(F)(F)F)cc2Cl)cc1	1.4	-0.6	2.4	6.3	0.9	-8.0
CC(C)(C)N1C(=O)Cc2c1nc(N)c1c(N)nc(N3CCCCC3CO)c(C#N)c21 (stereo unspecified)	12.1	50.1*	-9.3	-2.8	6.2	53.3*
CCN(CC)c1ccc(N=Cc2ccccc2[N+](=O)[O-])cc1	-4.1	-29.8	52.4*	9.9	-15.3	-1.6
O=C(NCCN1CCC(n2c(=O)[nH]c3ccccc32)CC1)c1cccc2c1-c1ccccc1C2=O	nt	55.4*	5.2	1.9	nt	48.9*
Clc1ccc(C=Cc2ccccn2)c(Cl)c1	4.8	-21.5	-4.1	84.9*	-2.5	-2.7
O=C(Nc1ccccc1)c1cnc[nH]1	-2.5	-2.7	-0.3	31.1*	1.9	-7.5
COc1cc(OC)c(OC)cc1/C=C1/Cc2ccccc2C1=O	3.9	-5.2	-134.9	2.2	12.6	10.4
